Bioassay records (PubChem BioAssay)
T cruzi repl: T. cruzi replication inhibition; hit rate 1.4% among 300,000; AID 1885; inhibition, % (no concentration beside the values); T. cruzi beta-gal in NIH3T3, luminescence, 90 h;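 active = mean inhibition across valid replicates above about 55%, limit read from the data; inconclusive = mean below that limit but half or more replicates reach it; inactive = mean below it, under half of replicates reach it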;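 also: signal also drops with host cell toxicity which is not excluded here; higher percent means less beta-gal luminescence so fewer parasites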
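Assay system: NIH/3T3 fibroblasts plus reporter T. cruzi. Amount: NIH/3T3 cells, 5,000 per well. Buffer or medium: DMEM, 2% fetal bovine serum. Doses: compound pinned at 50 nL/well, DMSO. Schedule: ≥90 h infection period, 3 h prior cell attachment. Signal: luminescent β-galactosidase signal after 60 min lysis. Read-out: parasite load inhibition, %.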
Dynein cargo inh: dynein cargo transport inhibition; AID 1381; 3617.4 mouse cells, GR-EGFP nuclear translocation imaging; test concentration mostly 20 µM; stimulated with dexamethasone, 1 µM; active compounds read low; z-score, hits read low; hit rate 0.47% among 220,000;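 active = plate z-score of nuclear minus cytoplasmic receptor signal below a set negative limit, without overly bright fluorescence or cell loss, cut at about -3.5 in these data, passing the limit was not always enough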;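 also: z-score of nuclear minus cytoplasmic ring GR-EGFP intensity difference per well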
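medium = tetracycline-free induction medium containing charcoal-stripped FBS | probe or stimulus = dexamethasone, 1.0 µM final | timing = 48 h induction, then 1 h compound, then 30 min agonist, 37 °C | detection = automated 10x imaging of fixed Hoechst-stained cells | read-out basis = nuclear versus cytoplasmic GR-EGFP signal, averaged per well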
Lmaj promast: reduces viability of Leishmania major promastigotes; hit rate 9% among 200,000; resazurin fluorescence viability; inhibition, % at 10 µM; AID 1063; in the data active = inhibition above about 50%;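 also: promastigotes grown with compound for 44 hours at 28 °C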
UPR XBP1 act: activators of adaptive arm of unfolded protein response (XBP1) | CHO-XBP1 luciferase reporter, IRE1-XBP1 UPR activation, luminescence; percent of tunicamycin response, DMSO as zero | activation, % at 20 µM | hit rate 0.33% among 330,000 | AID 463104;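 active = versus positive control, 20 µM dose yields 30% or more activation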
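Material: CHO cell line with stable XBP1 luciferase reporter; buffer or medium: F12 medium containing 10% fetal bovine serum; compound: single point, 20 µM final compound, 1% DMSO; incubation: 6 h treatment, 37 °C; measured by: glow luminescence from Steady-Glo reagent; evaluation: activation, % of tunicamycin; control set: tunicamycin high, DMSO low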
UPR CHOP act: apoptotic UPR (CHOP) activation. CHO-CHOP luciferase reporter, luminescence; percent of tunicamycin response over DMSO baseline. activation, % at 10 µM. hit rate 0.34% among 330,000. AID 449763;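 active = at 10 µM dose, activation of 40% or more, normalized to positive control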
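Test system: CHO CHOP reporter cells. Input: 500 CHO-CHOP cells per well. Medium: F12 with 10% FBS. Technique: luciferase luminescence. Measure: percent activation relative to tunicamycin control. Dosing: 10 µM compound, 0.5% DMSO. Timing: 16-18 h cell attachment, then 6 h compound exposure, 37 °C.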
CHOP inhibitor: CHOP inhibition in unfolded protein response. CHO-K1 CHOP-promoter luciferase, tunicamycin-induced, 15-18 h. inhibition, % at 10 µM. hit rate 3.8% among 220,000;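 active = compounds that reduced the stress-induced luciferase reporter signal by more than about 70% of percent inhibition, limit read from the data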
Large screens that a line does not name were inactive. Shown is part of a subset that was picked to be rich in hits.

COc1ccc(-c2csc(-c3[nH]cnc3N)n2)cc1	Lmaj promast 96.2
O=[N+]([O-])c1cc(/C=N/O)ccc1Sc1ccccc1	Lmaj promast 78
COc1ccc(C(=O)C2CCCN(C(=O)c3cccc(N(C)C)c3)C2)cc1OC (stereo not drawn)	none (no result: Dynein cargo inh, Lmaj promast, CHOP inhibitor)
CCCN1C2CCCC1CC(NC(=S)Nc1cc(C)cc(C)c1)C2 (stereo not drawn)	Lmaj promast 54
O=C1CC(/C=C/c2ccncc2)=Nc2ccccc2N1	Lmaj promast 65
O=C(N/N=C/c1ccccc1OCc1ccccc1)c1cccnc1	Lmaj promast 75
Cc1ccc2c(c1)c1c3n2CCN=C3CCC1	none
Cc1ccc(N=N/C(=C\O)C(=O)c2ccncc2)cc1	CHOP inhibitor 89
COc1ccc(C2=C/C(=C\c3cccc(OC(C)=O)c3)C(=O)O2)cc1	Lmaj promast 51
CCC(C)C(=O)Nc1nnc(SCC(=O)NC(C)(C)C)s1 (stereo not drawn)	none
CCOc1ccc(C(=O)Nc2ccc(Cc3ccncc3)cc2)cc1Br	T cruzi repl 74.1
COc1ccc(CC(NC(C)=O)C(=O)NC2CCN(C(=O)C3CCCCC3)CC2)cc1OC (stereo not drawn)	none (no result: Dynein cargo inh, Lmaj promast, CHOP inhibitor)
CC(NS(=O)(=O)c1ccc(Br)cc1)C(=O)NCCc1ccccc1 (stereo not drawn)	none
COc1ccc(CNC(=O)C2CC(=O)N(C3CCCC3)C2)cc1 (stereo not drawn)	none (no result: Dynein cargo inh, Lmaj promast, CHOP inhibitor)
COc1ccc(CN2C(=O)c3cccnc3C2=O)cc1S(=O)(=O)N(C)c1ccc(C)cc1	none (no result: Dynein cargo inh, Lmaj promast, CHOP inhibitor)
COCCCNC(=S)Nc1ccc2nc(N3CCOCC3)cc(C)c2c1	none (no result: Dynein cargo inh, Lmaj promast, CHOP inhibitor)
O=C(CSc1ncnc2c1cnn2-c1ccc(F)cc1)NCc1ccc2c(c1)OCO2	Lmaj promast 62.9, CHOP inhibitor 88.6
CCN(CC)CCNC(=O)Cn1nc(-c2ccc(C)cc2)ccc1=O	CHOP inhibitor 86
Cn1nc(-c2ccc(NCCO)c([N+](=O)[O-])c2)c2ccccc2c1=O	none
Cc1cccc(NC(=O)Cn2c(O)c(N=NC(N)=S)c3ccccc32)c1	CHOP inhibitor 94.2 (no result: Lmaj promast)
CCC(C)OC(=O)C[N+](C)(C)CCOC1CC2CCC1(C)C2(C)C (stereo not drawn)	T cruzi repl 64, Lmaj promast 96
Cc1cc(/C=N/n2c(COc3ccccc3C)nc3ccccc3c2=O)c(O)c([N+](=O)[O-])c1	T cruzi repl 67
Cc1cccc(NC(=S)NCCC(c2ccccc2)c2ccccc2)c1	Lmaj promast 96.6
Cc1ccc(OCC(=O)OCC(=O)c2cccc([N+](=O)[O-])c2)cc1C	none (no result: Dynein cargo inh, Lmaj promast, CHOP inhibitor)
O=C1C=CC(=O)N1Cc1ccccc1	none (no result: Dynein cargo inh, Lmaj promast, CHOP inhibitor)
Cc1ccc(S(=O)(=O)N2CCOC2CNC(=O)C(=O)NCc2ccccn2)cc1 (stereo not drawn)	none (no result: Dynein cargo inh, Lmaj promast, CHOP inhibitor)
CNS(=O)(=O)c1ccc(N2CCCC2)c([N+](=O)[O-])c1	none
O=C(c1ccc(S(=O)(=O)N2CCCCCC2)cc1)N(c1ccccn1)C1CCCCC1	Lmaj promast 56
COc1ccccc1OCCn1c(SCC(=O)O)nc2ccccc21	none (no result: Dynein cargo inh, Lmaj promast, CHOP inhibitor)
CCN(CC)S(=O)(=O)c1cc(C(=O)N2CCc3ccccc32)ccc1Cl	Lmaj promast 75.0
COc1ccc(OCC(O)CNC(C)c2ccccc2)cc1 (stereo not drawn)	none (no result: Dynein cargo inh, Lmaj promast, CHOP inhibitor)
COc1ccc(Cn2nnnc2C(c2ccc(N(C)C)cc2)N2CCC(C(N)=O)CC2)cc1 (stereo not drawn)	none
CCN(CC)c1ccc(NC(=O)c2cnc3ccccn3c2=O)c(C)c1	T cruzi repl inconclusive, CHOP inhibitor 81
Cc1c(Cl)c(C(=O)N2CCCC2)nn1C	none
OCCNc1nc(Nc2cccc(O)c2)nc2ccccc12	none (no result: Lmaj promast)
CS(=O)(=O)N(CC(=O)NCc1ccco1)c1ccc(Cl)c(C(F)(F)F)c1	Lmaj promast 76
COc1cc2cc(CCCOC(=O)c3ccc(C#N)cc3)oc(=O)c2cc1OC	none (no result: T cruzi repl, Dynein cargo inh, Lmaj promast, CHOP inhibitor)
O=C(/C=C/c1ccco1)NC(=S)Nc1ccc(N2CCOCC2)c(Cl)c1	CHOP inhibitor 74.6
CC(C)Oc1ccc(/C=N/NC(=O)C(CSCc2ccccc2)NC(=O)c2ccc([N+](=O)[O-])cc2)cc1 (stereo not drawn)	CHOP inhibitor 76
Cc1cc(C)c(C#N)c(SCC(=O)c2ccc(Cl)cc2Cl)n1	T cruzi repl 75, Lmaj promast 100
COc1ccccc1-c1nnc(SCc2nc3ccccc3s2)n1C	none
CCOC(=O)c1c(NC(=O)N/N=C/c2ccccc2OCC)sc(C(C)=O)c1C	T cruzi repl 68 (no result: UPR XBP1 act, UPR CHOP act)
Cc1c(-c2nc(N)nc(Nc3ccccc3F)n2)oc2ccccc12	CHOP inhibitor 71.5
Cc1ccc(S(=O)(=O)N2CCN(CC(=O)NC3CCCc4ccccc43)CC2)c(C)c1 (stereo not drawn)	none
COCCCn1c(=NC(C)=O)c(C#N)cc2c(=O)n3cccc(C)c3nc21	none (no result: Lmaj promast)
Cc1ccc(S(=O)(=O)NC(C)C(=O)NC(C)c2cccs2)cc1 (stereo not drawn)	none (no result: Dynein cargo inh, Lmaj promast, CHOP inhibitor)
Cc1ccc(NC(=S)NC(NC(=O)c2ccccc2)C(Cl)(Cl)Cl)c(C)c1 (stereo not drawn)	Lmaj promast 96
O=C(CNC(=S)N(Cc1ccccc1)Cc1ccccc1F)NCCc1ccc(Cl)cc1	T cruzi repl 85.2, Lmaj promast 98.0
O=C(N/N=C\C=C\c1ccc([N+](=O)[O-])o1)c1cccs1	T cruzi repl 78 (no result: Dynein cargo inh, Lmaj promast, CHOP inhibitor)
Cn1c(SCC(=O)NC2CCCc3ccccc32)nnc1C1CC1 (stereo not drawn)	none (no result: T cruzi repl, Dynein cargo inh, Lmaj promast, CHOP inhibitor)
N#CCCN(C(=O)CN1CCN(S(=O)(=O)c2ccc3c(c2)OCCO3)CC1)c1ccc(F)cc1	none (no result: T cruzi repl, Dynein cargo inh, Lmaj promast, CHOP inhibitor)
O=C(NC1CCCCC1)N1CCC(c2nc3ccccc3[nH]2)CC1	none
CCC(C)Sc1nc2ccccc2n1CC(=O)O (stereo not drawn)	none
CC(C)Oc1ccc(-c2nc(NCC3CCCO3)c3ccccc3n2)cc1 (stereo not drawn)	none (no result: Lmaj promast)
CCCCN(CC)CCNC(=O)c1cn(-c2ccc(Cl)cc2)c(=O)c2ccccc12	T cruzi repl 68
Fc1ccc(Nc2c3c(nc4ccccc24)CCC3)cc1	T cruzi repl 58, Lmaj promast 72
O=C(CCN1C(=O)/C(=C/c2ccccc2)SC1=S)N1CCCCCC1	none (no result: Dynein cargo inh, Lmaj promast, CHOP inhibitor)
CC1CCCN(C(=O)c2ccc3c(c2NCCO)C(=O)c2ccccc2C3=O)C1 (stereo not drawn)	Lmaj promast 91
